{"source": "paper PMC4338581", "about": "(Bioorganic & medicinal chemistry letters, 2014)", "key": {"MMP-7": {"molecular_target": "MMP-7", "conditions": "ref [37]; cited from earlier work"}, "HT-1080 xenografts": {"tested_on": "HT-1080 xenografts", "conditions": "ref [19], cited from earlier work"}, "albumin": {"tested_on": "albumin", "conditions": "ref [26]; cited from earlier work"}, "[1]": {"tested_on": "gelatinases (MMP-2 and MMP-9) versus other MMP family members", "conditions": "ref [23], [24]; cited from earlier work"}, "MMP-2 [2]": {"molecular_target": "T1, MMP-2 (Homo sapiens, UniProt P08253)", "T1 sequence (P08253 110-660)": "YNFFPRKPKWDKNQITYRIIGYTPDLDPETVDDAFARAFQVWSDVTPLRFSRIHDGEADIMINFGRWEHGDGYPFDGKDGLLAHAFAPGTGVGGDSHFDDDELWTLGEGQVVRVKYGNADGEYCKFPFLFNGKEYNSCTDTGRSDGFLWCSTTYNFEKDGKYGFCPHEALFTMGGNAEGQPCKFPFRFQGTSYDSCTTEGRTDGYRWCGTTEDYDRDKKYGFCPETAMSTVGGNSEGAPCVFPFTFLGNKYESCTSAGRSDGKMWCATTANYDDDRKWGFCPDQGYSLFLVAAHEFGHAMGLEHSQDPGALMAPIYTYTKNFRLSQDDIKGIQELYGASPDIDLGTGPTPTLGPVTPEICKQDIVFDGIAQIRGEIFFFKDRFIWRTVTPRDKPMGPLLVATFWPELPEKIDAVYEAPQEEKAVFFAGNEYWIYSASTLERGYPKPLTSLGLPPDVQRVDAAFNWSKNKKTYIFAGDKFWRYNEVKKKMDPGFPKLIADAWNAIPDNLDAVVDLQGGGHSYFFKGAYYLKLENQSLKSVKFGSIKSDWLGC", "conditions": "ref [23]; cited from earlier work"}, "[3]": {"conditions": "ref [23]; cited from earlier work"}, "MMP-9 [4]": {"molecular_target": "T2, MMP-9 (Homo sapiens, UniProt P14780)", "T2 sequence (P14780 94-707)": "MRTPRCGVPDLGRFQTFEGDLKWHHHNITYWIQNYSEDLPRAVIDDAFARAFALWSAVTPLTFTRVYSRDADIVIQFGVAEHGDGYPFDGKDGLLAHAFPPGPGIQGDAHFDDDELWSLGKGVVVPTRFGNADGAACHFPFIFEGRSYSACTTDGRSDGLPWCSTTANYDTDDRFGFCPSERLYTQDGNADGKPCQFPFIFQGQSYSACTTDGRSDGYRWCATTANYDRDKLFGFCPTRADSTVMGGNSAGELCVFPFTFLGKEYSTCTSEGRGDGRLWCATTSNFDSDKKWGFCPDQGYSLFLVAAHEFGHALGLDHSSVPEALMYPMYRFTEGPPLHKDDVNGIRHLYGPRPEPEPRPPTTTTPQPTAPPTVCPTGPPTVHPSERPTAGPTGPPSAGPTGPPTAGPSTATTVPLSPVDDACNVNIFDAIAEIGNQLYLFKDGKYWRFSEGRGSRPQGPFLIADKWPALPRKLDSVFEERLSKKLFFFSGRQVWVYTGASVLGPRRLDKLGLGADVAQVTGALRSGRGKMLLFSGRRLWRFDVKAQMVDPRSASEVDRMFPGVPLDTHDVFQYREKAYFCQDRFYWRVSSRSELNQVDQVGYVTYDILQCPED", "conditions": "ref [23]; cited from earlier work"}, "MMP-2 [5]": {"molecular_target": "T1, MMP-2", "test": "Enzyme kinetics", "format": "biochemical", "conditions": "λexcitation = 780 nm, λemission = 810 nm; for kcat: Michaelis-Menten; for Km: ± standard error of the mean"}, "MMP-9 [6]": {"molecular_target": "T2, MMP-9", "test": "Enzyme kinetics", "format": "biochemical", "conditions": "λexcitation = 780 nm, λemission = 810 nm; for kcat: Michaelis-Menten; for Km: ± standard error of the mean"}, "[7]": {"test": "Fluorescence quenching efficiency, intact vs completely hydrolyzed", "format": "physicochemical", "conditions": "from variable temperature absorbance spectra and variable temperature fluorescence melting curves"}, "[8]": {"test": "Triple-helix melting temperature", "format": "physicochemical", "conditions": "from fluorescence melting curves; Table 1"}, "[9]": {"test": "Variable temperature absorbance spectra", "format": "physicochemical", "conditions": "room temperature, PBS", "procedure,_shortened": "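Dye-labelled triple-helical peptide conjugates in PBS; absorbance spectra recorded across a range of temperatures. Quenching efficiency was derived from these spectra together with variable-temperature fluorescence melting curves.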"}, "[10]": {"tested_on": "gelatinases (MMP-2 and MMP-9) versus other MMP family members", "test": "Substrate selectivity for gelatinases within the MMP family", "format": "biochemical", "conditions": "authors' summary statement"}, "[11]": {"tested_on": "HT-1080 xenografted tumors (gelatinase activity)", "test": "FMT imaging of mice bearing HT-1080 fibrosarcoma xenografts", "conditions": "2 nmol i.v."}}, "note": "Read-outs that look alike come from different tables or passages of the source. Marks after values point to notes of the source that are not given here.", "data": [{"compound": "CC1(C)SCCN(S(=O)(=O)c2ccc(Oc3ccncc3)cc2)[C@H]1C(=O)NO", "note": "[Prinomastat, reference compound]", "values": [{"measurement": "Ki", "setting": "MMP-7", "result": 54, "unit": "nM"}, {"measurement": "reduction of tumor-associated fluorescence on co-administration", "setting": "HT-1080 xenografts; with MMPSense, HT-1080 xenografts", "result": 2.5, "unit": "fold"}]}, {"compound": "CC1(C)C(/C=C/C=C/C=C/C=C2/N(CCC(=O)O)c3ccc4ccccc4c3C2(C)C)=[N+](CCC(=O)O)c2ccc3ccccc3c21.[Br-]", "note": "[cypate]", "values": [{"measurement": "binding affinity to albumin", "setting": "albumin", "result": "good binding affinity"}]}, {"compound": "(GPO)5GPK(Mca)GPPG~VVGEK(Dnp)GEN(GPO)5-NH2 [fTHP]", "values": [{"measurement": "kcat/KM for gelatinases relative to other MMP family members", "setting": "[1]", "result": "more than 10 fold"}, {"measurement": "Km", "setting": "MMP-2 [2]", "result": 4.4, "unit": "µM"}, {"measurement": "kcat", "setting": "MMP-2 [2]", "result": 0.061, "unit": "s⁻¹"}, {"measurement": "kcat/KM", "setting": "MMP-2 [2]", "result": "14 × 10^3 s^−1M^−1"}, {"measurement": "TM", "setting": "[3]", "result": 45.0, "unit": "°C"}, {"measurement": "Km", "setting": "MMP-9 [4]", "result": 8.1, "unit": "µM"}, {"measurement": "kcat", "setting": "MMP-9 [4]", "result": 0.044, "unit": "s⁻¹"}, {"measurement": "kcat/KM", "setting": "MMP-9 [4]", "result": "5.4 × 10^3 s^−1M^−1"}]}, {"compound": "(GPO)5GPKGPPG~VVGEK(PEG2-cypate)GEQ(GPO)5 [cypate3-(PEG)2-THP]", "values": [{"measurement": "kcat/KM", "setting": "MMP-2 [5]", "result": 9100, "unit": "M⁻¹ s⁻¹"}, {"measurement": "kcat", "setting": "MMP-2 [5]", "result": 0.099, "unit": "s⁻¹"}, {"measurement": "kcat/KM", "setting": "MMP-2 [5]; Table 1", "result": "9.1 × 10^3 s^−1M^−1"}, {"measurement": "Km", "setting": "MMP-2 [5]", "result": 10.9, "unit": "µM"}, {"measurement": "kcat/KM", "setting": "MMP-9 [6]", "result": 9100, "unit": "M⁻¹ s⁻¹"}, {"measurement": "kcat", "setting": "MMP-9 [6]", "result": 0.202, "unit": "s⁻¹"}, {"measurement": "kcat/KM", "setting": "MMP-9 [6]; Table 1", "result": "9.1 × 10^3 s^−1M^−1"}, {"measurement": "Km", "setting": "MMP-9 [6]", "result": 22.2, "unit": "µM"}, {"measurement": "quenching efficiency, comparison with and without PEG spacer", "setting": "[7]", "result": "similar"}, {"measurement": "TM", "setting": "[8]", "result": "45.5^b °C"}]}, {"compound": "(GPO)5GPKGPPG~VVGEK(cypate)GEQ(GPO)5 [cypate3-THP]", "values": [{"measurement": "kcat/KM", "setting": "MMP-2 [5]", "result": 6800, "unit": "M⁻¹ s⁻¹"}, {"measurement": "kcat", "setting": "MMP-2 [5]", "result": 0.056, "unit": "s⁻¹"}, {"measurement": "kcat/KM", "setting": "MMP-2 [5]; Table 1", "result": "6.8 × 10^3 s^−1M^−1"}, {"measurement": "Km", "setting": "MMP-2 [5]", "result": 8.19, "unit": "µM"}, {"measurement": "kcat/KM", "setting": "MMP-9 [6]", "result": 6400, "unit": "M⁻¹ s⁻¹"}, {"measurement": "kcat", "setting": "MMP-9 [6]", "result": 0.142, "unit": "s⁻¹"}, {"measurement": "kcat/KM", "setting": "MMP-9 [6]; Table 1", "result": "6.4 × 10^3 s^−1M^−1"}, {"measurement": "Km", "setting": "MMP-9 [6]", "result": 22.3, "unit": "µM"}, {"measurement": "quenching efficiency, comparison with and without PEG spacer", "setting": "[7]", "result": "similar"}, {"measurement": "TM", "setting": "[8]", "result": "50.5^b °C"}, {"measurement": "additional absorption peak (aggregate)", "setting": "[9]", "result": 710, "unit": "nm"}, {"measurement": "main absorption peak", "setting": "[9]", "result": 780, "unit": "nm"}, {"measurement": "aggregation", "setting": "[9]; 300 nM, up to 1.5 μM", "result": "significant intramolecular H-aggregation"}, {"measurement": "selectivity of hydrolysis", "setting": "[10]", "result": "efficiently hydrolyzed selectively by MMP-2 and -9"}, {"measurement": "average tumor to background ratio", "setting": "[11]; 4 hours post-injection, n = 3", "result": 10.2}, {"measurement": "clearance of fluorescence", "setting": "[11]; after 24 h", "result": "slowly cleared from most tissues after 24 h"}, {"measurement": "time of peak normalized fluorescence intensity", "setting": "[11]; post-injection, n = 3", "result": 4, "unit": "h"}, {"measurement": "fluorescence enhancement within the tumor", "setting": "[11]; abstract", "result": "significant fluorescence enhancement within the tumor"}, {"measurement": "normalized tumor fluorescence intensity", "setting": "[11]; pmol cypate/mm^3 tumor volume, 1 hour post-injection, n = 3", "result": "relatively low"}]}, {"compound": "PLGVR [MMPSense]", "values": [{"measurement": "visualization of HT-1080 xenografts", "setting": "HT-1080 xenografts; NIR reflectance imaging", "result": "enabled the visualization of the HT-1080 xenografts"}]}]}
